ChEMBL document CHEMBL2010756, “New 4-[(5-arylidene-2-arylimino-4-oxo-3-thiazolidinyl)methyl]benzoic acids active as protein tyrosine phosphatase inhibitors endowed with insulinomimetic effect on mouse C2C12 skeletal muscle cells” (Eur J Med Chem, 2012)
Activity calls are given as the source filed them. No cut-off for these calls is given here.

Experiments:
[1] = biological target: T1, Tyrosine-protein phosphatase non-receptor type 1 (Mus musculus) (UniProt P35821); assay: Inhibition of PTP1B in mouse C2C12 cells assessed as increase in intracellular 2-deoxyglucose uptake using [3H]glucose as substrate at 25 uM after 90 mins by scintillation counting; assay type: cell-based
T1 sequence (whole entry): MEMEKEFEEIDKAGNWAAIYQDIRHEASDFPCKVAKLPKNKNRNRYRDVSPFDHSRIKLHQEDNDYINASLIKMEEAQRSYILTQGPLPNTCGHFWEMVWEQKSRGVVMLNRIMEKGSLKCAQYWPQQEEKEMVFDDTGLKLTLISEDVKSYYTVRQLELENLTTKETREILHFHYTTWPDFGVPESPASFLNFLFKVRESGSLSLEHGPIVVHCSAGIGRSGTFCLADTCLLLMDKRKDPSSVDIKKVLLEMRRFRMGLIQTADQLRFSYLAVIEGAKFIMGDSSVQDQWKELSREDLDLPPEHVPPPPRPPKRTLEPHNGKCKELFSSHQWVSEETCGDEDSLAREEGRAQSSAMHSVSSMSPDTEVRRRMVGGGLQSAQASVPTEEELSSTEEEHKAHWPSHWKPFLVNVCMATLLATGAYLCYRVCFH
Summary of the method: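 C2C12 myotubes were differentiated and serum-starved 20 h, then treated 90 min with 25 µM compound (1.2% DMSO). Insulin 10 nM for 30 min was the positive control. 0.1 µCi 2-deoxy-D-[3H]glucose in Ringer–Hepes was taken up 15 min at 37 °C. Cells were washed with cold PBS, lysed in 0.2 M NaOH and counted by scintillation, normalized to protein. Mean ± SE of three replicates.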

[2] = biological target: T2, Low molecular weight phosphotyrosine protein phosphatase (Homo sapiens, UniProt P24666); assay: Competitive inhibition of GST-tagged human recombinant LMW-PTP IF2 expressed in Escherichia coli TB1 using p-nitrophenylphosphate as substrate by Line-Weaver Burk plot
T2 sequence (P24666 whole entry): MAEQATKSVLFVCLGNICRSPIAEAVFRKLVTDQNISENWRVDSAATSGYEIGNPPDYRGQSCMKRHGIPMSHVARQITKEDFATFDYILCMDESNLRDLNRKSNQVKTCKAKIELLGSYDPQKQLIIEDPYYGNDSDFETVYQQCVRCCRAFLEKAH
Summary of the method: (§1)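 Human enzymes were expressed in E. coli TB1 as GST fusions and purified on glutathione-Sepharose. GST was removed by thrombin (3 h, 37 °C), followed by gel filtration. Assays ran at 37 °C in pH 7.0 buffer (0.075 M β,β-dimethylglutarate, 1 mM EDTA, 5 mM DTT) with p-nitrophenylphosphate, read at 400 nm. Initial rates were measured in triplicate at differing substrate and inhibitor levels, and apparent Km was plotted against inhibitor concentration to give Ki.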

[3] = species on record: Homo sapiens; assay: Selectivity ratio of IC50 for human recombinant LMW-PTP IF2 to IC50 for human recombinant LMW-PTP IF1
Summary of the method: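 Recombinant human LMW-PTP IF1 and IF2 (GST cleaved off) were assayed at 37 °C in pH 7.0 β,β-dimethylglutarate/EDTA/DTT buffer. Fixed p-nitrophenylphosphate equal to each isoform's Km was used, with p-nitrophenolate read at 400 nm. IC50 came from fitting vi/v0 against inhibitor concentration to a four-parameter equation. The ratio is IF2 IC50 over IF1 IC50.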

[4] = species on record: Homo sapiens; assay: Selectivity ratio of IC50 for human recombinant TCPTP to IC50 for human recombinant PTP1B
Summary of the method: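 IC50 values were from initial p-nitrophenylphosphate hydrolysis (400 nm) in pH 7.0 β,β-dimethylglutarate/EDTA/DTT buffer, fitted to a four-parameter equation. PTP1B (recombinant human, GST cleaved) was assayed at 37 °C with substrate at its Km. Commercial recombinant TC-PTP (0.02 µg) was assayed with 2.8 mM p-nitrophenylphosphate, stopped with KOH. The ratio is TC-PTP IC50 over PTP1B IC50.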

[5] = biological target: T1, Tyrosine-protein phosphatase non-receptor type 1 (Mus musculus); assay: Inhibition of PTP1B in mouse C2C12 cells assessed as increase in insulin receptor beta tyrosine phosphorylation at 25 uM; assay type: cell-based
Summary of the method: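 Differentiated, 20 h serum-starved C2C12 myotubes were exposed to 25 µM compound (1.2% DMSO) for 90 min at 37 °C. Insulin 10 nM for 30 min served as positive control. Lysates in SDS sample buffer were run on SDS-PAGE and western blotted for phospho-IRβ, normalized to actin, in at least three experiments.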

[6] = biological target: T2, Low molecular weight phosphotyrosine protein phosphatase; assay: Competitive inhibition of GST-tagged human recombinant LMW-PTP IF1 expressed in Escherichia coli TB1 using p-nitrophenylphosphate as substrate by Line-Weaver Burk plot; summary of the method: as §1
[7] = biological target: T3, Tyrosine-protein phosphatase non-receptor type 1 (Homo sapiens, UniProt P18031); assay: Competitive inhibition of GST-tagged human recombinant PTP1B expressed in Escherichia coli TB1 using p-nitrophenylphosphate as substrate by Line-Weaver Burk plot; summary of the method: as §1
T3 sequence (P18031 whole entry): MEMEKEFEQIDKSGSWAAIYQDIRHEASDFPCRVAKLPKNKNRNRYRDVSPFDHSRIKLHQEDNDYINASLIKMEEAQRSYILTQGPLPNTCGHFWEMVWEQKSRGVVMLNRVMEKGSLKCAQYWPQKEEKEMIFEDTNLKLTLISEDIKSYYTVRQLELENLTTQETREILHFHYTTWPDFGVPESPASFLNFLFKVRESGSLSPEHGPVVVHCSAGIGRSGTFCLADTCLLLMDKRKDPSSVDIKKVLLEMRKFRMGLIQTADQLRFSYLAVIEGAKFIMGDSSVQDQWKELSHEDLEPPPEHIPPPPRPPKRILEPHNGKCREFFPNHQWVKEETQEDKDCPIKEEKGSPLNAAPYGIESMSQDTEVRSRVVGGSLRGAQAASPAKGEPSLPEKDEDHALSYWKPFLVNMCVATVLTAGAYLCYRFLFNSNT

[8] = test system: C2C12; assay: Cytotoxicity against mouse C2C12 cells at 25 uM after 2 hrs by MTT assay; assay type: cell-based; details: c2c12, 2 h
Summary of the method: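 C2C12 myoblasts were differentiated 4 days in DMEM/2% horse serum, then serum-starved 20 h. Compounds at 25 µM final (DMSO vehicle) were given for 2 h. MTT was added at 0.5 mg/ml final, 37 °C for 2 h. Cells were lysed in DMSO and formazan read at 570 nm, expressed as % of DMSO control, mean ± SE of three replicates.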

[9] = biological target: T4, Tyrosine-protein phosphatase non-receptor type 2 (Homo sapiens, UniProt P17706); assay: Competitive inhibition of human recombinant TCPTP using p-nitrophenylphosphate as substrate by Line-Weaver Burk plot
T4 sequence (P17706 whole entry): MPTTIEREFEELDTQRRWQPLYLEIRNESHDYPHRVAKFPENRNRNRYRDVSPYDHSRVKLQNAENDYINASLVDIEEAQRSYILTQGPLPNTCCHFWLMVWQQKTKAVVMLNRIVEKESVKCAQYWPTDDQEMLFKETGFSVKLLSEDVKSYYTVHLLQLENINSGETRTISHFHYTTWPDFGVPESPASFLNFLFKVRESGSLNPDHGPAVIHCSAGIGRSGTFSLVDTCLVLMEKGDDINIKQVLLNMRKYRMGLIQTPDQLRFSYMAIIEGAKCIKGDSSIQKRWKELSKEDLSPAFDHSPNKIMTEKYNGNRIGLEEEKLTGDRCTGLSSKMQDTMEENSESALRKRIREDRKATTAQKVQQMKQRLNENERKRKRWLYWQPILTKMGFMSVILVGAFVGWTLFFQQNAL

Structure (SMILES) | inhibition [1] | IC50 [2] | Ratio IC50 [3] | Ratio IC50 [4] | inhibition [5] | IC50 [6] | IC50 [7] | IC50 [9] | Ki [7] | Activity [8]
O=C(O)c1ccc(CN2C(=O)/C(=C/c3cccc(OCc4ccccc4)c3)S/C2=N\c2ccc(C(F)(F)F)cc2)cc1 | Active | > 150 µM | > 3 | > 2 | Active | 12 µM | 5.6 µM | > 100 µM | – | Non-toxic
O=C(O)c1ccc(CN2C(=O)/C(=C/c3ccc(OCc4ccccc4)cc3)S/C2=N\c2ccc(C(F)(F)F)cc2)cc1 | Active | 25.4 µM | > 3 | > 2 | Active | 4 µM | 1.4 µM | 2.2 µM | 1.2 µM | Non-toxic
O=C(O)c1ccc(CN2C(=O)/C(=C/c3cccc(Oc4ccccc4)c3)S/C2=N\c2ccc(C(F)(F)F)cc2)cc1 | Active | > 150 µM | > 3 | 2 | – | 13.7 µM | 10.4 µM | 20.6 µM | – | Non-toxic
O=C(O)c1ccc(CN2C(=O)/C(=C/c3ccc(Oc4ccccc4)cc3)S/C2=N\c2ccc(C(F)(F)F)cc2)cc1 | – | 33.2 µM | > 3 | 7.1 | – | 7.3 µM | 2.2 µM | 15.6 µM | – | Non-toxic
COc1ccc(/N=C2\S/C(=C\c3cccc(Oc4ccccc4)c3)C(=O)N2Cc2ccc(C(=O)O)cc2)cc1 | inactive | 21.8 µM | > 3 | > 2 | Active | 12 µM | 10.9 µM | 20.5 µM | – | Non-toxic

Stronger by IC50 [2], values ahead:

inhibition [1] | IC50 [2] | Ratio IC50 [3] | Ratio IC50 [4] | inhibition [5] | IC50 [6] | IC50 [7] | IC50 [9] | Ki [7] | Structure (SMILES) | Activity [8]
Active | 15.2 µM | > 3 | > 2 | Active | 5.8 µM | 2.4 µM | 20.2 µM | – | O=C(O)c1ccc(CN2C(=O)/C(=C/c3ccc4ccccc4c3)S/C2=N\c2ccc(C(F)(F)F)cc2)cc1 | Non-toxic
inactive | 17.5 µM | > 3 | > 2 | Active | 9.6 µM | 5.1 µM | 11.6 µM | – | COc1ccc(/N=C2\S/C(=C\c3cccc(OCc4ccccc4)c3)C(=O)N2Cc2ccc(C(=O)O)cc2)cc1 | Non-toxic
inactive | 9.1 µM | 1.4 | > 2 | inactive | 6.4 µM | 3 µM | 9.5 µM | – | COc1ccc(/N=C2\S/C(=C\c3ccc(OCc4ccccc4)cc3)C(=O)N2Cc2ccc(C(=O)O)cc2)cc1 | Non-toxic
– | 11.7 µM | – | > 2 | – | 11.6 µM | 9 µM | 27 µM | – | COc1ccc(/N=C2\S/C(=C\c3ccc4ccccc4c3)C(=O)N2Cc2ccc(C(=O)O)cc2)cc1 | Non-toxic
inactive | 18 µM | – | > 2 | Active | 11.2 µM | 2.5 µM | 7.1 µM | – | COc1ccc(/N=C2\S/C(=C\c3ccc(Oc4ccccc4)cc3)C(=O)N2Cc2ccc(C(=O)O)cc2)cc1 | Non-toxic
